Laboratory results from ChEMBL document CHEMBL5647699, “Discovery of a chemical probe for PRDM9” (Nat Commun, 2019).
Active and inactive are the calls of the source. The calls are words filed in the database; no cut-off is given here.

Experiments:
[1] = biological target: Protein arginine N-methyltransferase 3 (Homo sapiens) (UniProt O60678); assay: Inhibition of PRMT3 (unknown origin) at 1 to 10 uM; conditions: dose 1-10 µM
[2] = biological target: Histone-lysine N-methyltransferase KMT5C (Homo sapiens) (UniProt Q86Y97); assay: Inhibition of SUV420H2 (unknown origin) at 1 to 10 uM; conditions: dose 1-10 µM
Histone-lysine N-methyltransferase KMT5C (Homo sapiens), sequence (Q86Y97 whole entry, looked up): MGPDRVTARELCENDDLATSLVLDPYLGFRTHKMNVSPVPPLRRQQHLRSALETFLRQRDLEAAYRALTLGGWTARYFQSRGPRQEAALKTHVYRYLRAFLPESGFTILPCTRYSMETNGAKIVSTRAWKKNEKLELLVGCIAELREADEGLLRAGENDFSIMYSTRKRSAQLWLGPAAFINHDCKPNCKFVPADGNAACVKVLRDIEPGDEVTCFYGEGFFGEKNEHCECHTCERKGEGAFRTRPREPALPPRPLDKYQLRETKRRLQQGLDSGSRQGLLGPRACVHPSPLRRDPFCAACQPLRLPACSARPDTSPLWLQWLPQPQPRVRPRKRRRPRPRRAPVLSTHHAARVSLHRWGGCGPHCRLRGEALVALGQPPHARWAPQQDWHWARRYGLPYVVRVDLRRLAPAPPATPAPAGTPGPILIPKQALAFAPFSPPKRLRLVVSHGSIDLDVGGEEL

[3] = biological target: Histone-lysine N-methyltransferase SUV39H1 (Homo sapiens) (UniProt O43463); assay: Inhibition of SUV39H1 (unknown origin) at 1 to 10 uM; conditions: dose 1-10 µM
HEK-293T [4] = assay: Cytotoxicity against HEK293T cells at 10 uM measured after 24 hrs by IncuCyte zoom live-cell imaging analysis; format: toxicity, cell-based; conditions: human
Method in brief: (§1)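 HEK293T cells seeded, treated next day with compound for 1 day; cell number counted by live-cell imaging after Vybrant DyeCycle Green staining; mean ± sd, n = 3.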

[5] = biological target: DNMT3A2/3L complex (Homo sapiens) (UniProt Q9Y6K1+Q9UJW3); assay: Inhibition of DNMT3A/DNMT3L (unknown origin) at 1 to 10 uM; format: protein-complex assay; conditions: dose 1-10 µM
[6] = biological target: Histone-arginine methyltransferase CARM1 (Homo sapiens) (UniProt Q86X55); assay: Inhibition of PRMT4 (unknown origin) at 1 to 10 uM; conditions: dose 1-10 µM
[7] = biological target: Protein arginine N-methyltransferase 6 (Homo sapiens) (UniProt Q96LA8); assay: Inhibition of PRMT6 (unknown origin) at 1 to 10 uM; conditions: dose 1-10 µM
[8] = biological target: Histone-lysine N-methyltransferase, H3 lysine-36 specific (Homo sapiens) (UniProt Q96L73); assay: Inhibition of NSD1 (unknown origin) at 1 to 10 uM; conditions: dose 1-10 µM
[9] = biological target: Protein arginine N-methyltransferase 1 (Homo sapiens) (UniProt Q99873); assay: Inhibition of PRMT1 (unknown origin) at 1 to 10 uM; conditions: dose 1-10 µM
HCC1143 = assay: Cytotoxicity against human HCC1143 cells at upto 30 uM measured for 3 to 6 days by celltiter glo assay; format: functional, cell-based; conditions: time 3-6 day
HEK-293T [10] = assay: Cytotoxicity against HEK293T cells at 3 uM measured after 24 hrs by IncuCyte zoom live-cell imaging analysis; format: toxicity, cell-based; conditions: human; method in brief: as §1
[11] = biological target: Histone-lysine N-methyltransferase ASH1L (Homo sapiens) (UniProt Q9NR48); assay: Inhibition of ASH1L (unknown origin) at 1 to 10 uM; conditions: dose 1-10 µM
Spermatocyte [12] = assay: Induction of meiotic defect in wild type mouse spermatocyte assessed as non homologous synapsis by SYCP1/SYCP3 staining based immunofluorescence assay; format: functional, cell-based
SK-MM-2 = assay: Cytotoxicity against human SK-MM-2 cells at upto 30 uM measured for 3 to 6 days by celltiter glo assay; format: functional, cell-based; conditions: time 3-6 day
MDA-MB-436 = assay: Cytotoxicity against human MDA-MB-436 cells at upto 30 uM measured for 3 to 6 days by celltiter glo assay; format: functional, cell-based; conditions: time 3-6 day
HCC1806 = assay: Cytotoxicity against human HCC1806 cells at upto 30 uM measured for 3 to 6 days by celltiter glo assay; format: functional, cell-based; conditions: time 3-6 day
[13] = biological target: Protein arginine N-methyltransferase 7 (Homo sapiens) (UniProt Q9NVM4); assay: Inhibition of PRMT7 (unknown origin) at 1 to 10 uM; conditions: dose 1-10 µM
[14] = biological target: Histone-lysine N-methyltransferase PRDM9 (Homo sapiens) (UniProt Q9NQV7); assay: Inhibition of FLAG tagged PRDM9 transfected in HEK293T cells assessed as inhibition of trimethylation H3K4 at 10 uM measured after 20 hrs by Western blot analysis; format: cell-based
Histone-lysine N-methyltransferase PRDM9 (Homo sapiens), sequence (Q9NQV7 whole entry): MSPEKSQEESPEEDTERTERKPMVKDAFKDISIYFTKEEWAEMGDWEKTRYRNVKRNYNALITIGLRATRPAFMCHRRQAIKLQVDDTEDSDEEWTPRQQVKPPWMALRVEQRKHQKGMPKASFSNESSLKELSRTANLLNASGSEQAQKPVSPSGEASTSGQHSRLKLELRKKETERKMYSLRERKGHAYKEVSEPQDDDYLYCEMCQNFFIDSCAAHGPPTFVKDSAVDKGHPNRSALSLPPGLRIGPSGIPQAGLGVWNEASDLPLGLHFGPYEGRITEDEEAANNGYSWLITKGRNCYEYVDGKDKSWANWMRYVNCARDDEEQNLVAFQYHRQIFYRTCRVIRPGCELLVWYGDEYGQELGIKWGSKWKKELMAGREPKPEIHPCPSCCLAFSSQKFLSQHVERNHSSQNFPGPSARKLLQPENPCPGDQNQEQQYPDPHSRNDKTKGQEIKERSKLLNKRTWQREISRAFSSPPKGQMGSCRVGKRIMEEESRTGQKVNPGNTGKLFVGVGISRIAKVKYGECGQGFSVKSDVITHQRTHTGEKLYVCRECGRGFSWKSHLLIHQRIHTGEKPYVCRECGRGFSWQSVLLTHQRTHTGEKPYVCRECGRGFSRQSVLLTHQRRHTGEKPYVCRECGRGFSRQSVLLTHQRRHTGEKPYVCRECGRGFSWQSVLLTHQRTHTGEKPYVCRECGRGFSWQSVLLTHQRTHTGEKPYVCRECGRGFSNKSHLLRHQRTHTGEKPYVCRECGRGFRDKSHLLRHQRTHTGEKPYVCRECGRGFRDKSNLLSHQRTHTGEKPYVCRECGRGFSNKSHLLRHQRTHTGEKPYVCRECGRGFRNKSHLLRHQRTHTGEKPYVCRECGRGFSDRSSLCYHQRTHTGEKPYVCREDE

[15] = biological target: DNA (cytosine-5)-methyltransferase 1 (Homo sapiens) (UniProt P26358); assay: Inhibition of DNMT1 (unknown origin) at 1 to 10 uM; conditions: dose 1-10 µM
[16] = biological target: Histone-lysine N-methyltransferase EHMT1 (Homo sapiens) (UniProt Q9H9B1); assay: Inhibition of EHMT1 (unknown origin) at 1 to 10 uM; conditions: dose 1-10 µM
[17] = biological target: DNMT3B-DNMT3L complex (Homo sapiens) (UniProt Q9UBC3+Q9UJW3); assay: Inhibition of DNMT3B/DNMT3L (unknown origin) at 1 to 10 uM; format: protein-complex assay; conditions: dose 1-10 µM
DNMT3B-DNMT3L complex (Homo sapiens), sequence (Q9UJW3 whole entry, looked up, other chains not shown): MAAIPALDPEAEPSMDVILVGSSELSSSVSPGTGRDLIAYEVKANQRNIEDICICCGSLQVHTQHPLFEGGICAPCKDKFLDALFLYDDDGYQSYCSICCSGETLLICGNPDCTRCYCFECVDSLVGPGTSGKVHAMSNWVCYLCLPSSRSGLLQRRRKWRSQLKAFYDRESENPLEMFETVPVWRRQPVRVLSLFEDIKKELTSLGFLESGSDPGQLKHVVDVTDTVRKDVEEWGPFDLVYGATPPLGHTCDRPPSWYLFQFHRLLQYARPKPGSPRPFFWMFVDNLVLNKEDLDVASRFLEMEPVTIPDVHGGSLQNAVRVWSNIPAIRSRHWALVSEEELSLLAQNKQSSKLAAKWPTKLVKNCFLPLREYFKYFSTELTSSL

[18] = biological target: Histone-lysine N-methyltransferase 2A (Homo sapiens) (UniProt Q03164); assay: Inhibition of MLL1 (unknown origin) at 1 to 10 uM; conditions: dose 1-10 µM
[19] = biological target: Histone-lysine N-methyltransferase SUV39H2 (Homo sapiens) (UniProt Q9H5I1); assay: Inhibition of SUV39H2 (unknown origin) at 1 to 10 uM; conditions: dose 1-10 µM
[20] = biological target: Histone-lysine N-methyltransferase 2C (Homo sapiens) (UniProt Q8NEZ4); assay: Inhibition of MLL3 (unknown origin) at 1 to 10 uM; conditions: dose 1-10 µM
HEK-293T [21] = assay: Cytotoxicity against HEK293T cells at 10 uM measured after 4 days by IncuCyte zoom live-cell imaging analysis; format: toxicity, cell-based; conditions: human, 96 h, time 4 day
RPMI-8226 = assay: Cytotoxicity against human RPMI-8226 cells at upto 30 uM measured for 3 to 6 days by celltiter glo assay; format: functional, cell-based; conditions: time 3-6 day
CAL-85-1 = assay: Cytotoxicity against human CAL-85-1 cells at upto 30 uM measured for 3 to 6 days by celltiter glo assay; format: functional, cell-based; conditions: time 3-6 day
[22] = biological target: Histone-lysine N-methyltransferase PRDM7 (Homo sapiens) (UniProt Q9NQW5); assay: Inhibition of PRDM7 (unknown origin) using biotin-tagged Histone H3 (1 to 25) and 3H-SAM as substrate incubated for 90 mins by topcount plate reader analysis
Histone-lysine N-methyltransferase PRDM7 (Homo sapiens), sequence (Q9NQW5 whole entry): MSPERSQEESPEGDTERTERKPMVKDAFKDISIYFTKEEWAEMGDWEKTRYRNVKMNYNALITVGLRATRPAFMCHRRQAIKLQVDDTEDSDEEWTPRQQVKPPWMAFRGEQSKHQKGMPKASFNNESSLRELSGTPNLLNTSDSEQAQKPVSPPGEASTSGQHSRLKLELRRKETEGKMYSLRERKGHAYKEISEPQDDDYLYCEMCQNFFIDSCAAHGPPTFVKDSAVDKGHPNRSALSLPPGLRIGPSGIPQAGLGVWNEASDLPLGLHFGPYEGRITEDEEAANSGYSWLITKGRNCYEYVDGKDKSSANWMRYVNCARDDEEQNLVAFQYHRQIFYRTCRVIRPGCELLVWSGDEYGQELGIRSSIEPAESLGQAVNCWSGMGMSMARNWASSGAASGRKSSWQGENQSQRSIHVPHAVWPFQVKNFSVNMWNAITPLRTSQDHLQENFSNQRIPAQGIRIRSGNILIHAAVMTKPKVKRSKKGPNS

[23] = biological target: Histone-lysine N-methyltransferase PRDM9 (Homo sapiens) (UniProt Q9NQV7); assay: Inhibition of PRDM9 (unknown origin) at 1 to 10 uM; conditions: dose 1-10 µM
[24] = biological target: RNA 5'-monophosphate methyltransferase (Homo sapiens) (UniProt Q7Z5W3); assay: Inhibition of BCDIN3D (unknown origin) at 1 to 10 uM; conditions: dose 1-10 µM
RNA 5'-monophosphate methyltransferase (Homo sapiens), sequence (Q7Z5W3 whole entry): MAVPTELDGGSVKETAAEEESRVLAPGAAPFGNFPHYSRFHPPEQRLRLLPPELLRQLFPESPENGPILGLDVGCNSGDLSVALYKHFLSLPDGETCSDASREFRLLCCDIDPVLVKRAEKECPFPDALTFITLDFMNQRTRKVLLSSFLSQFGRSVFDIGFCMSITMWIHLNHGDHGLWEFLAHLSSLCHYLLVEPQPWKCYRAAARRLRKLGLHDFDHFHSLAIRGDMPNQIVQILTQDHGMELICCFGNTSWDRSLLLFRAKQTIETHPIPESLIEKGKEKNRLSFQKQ

[25] = biological target: Histone-lysine N-methyltransferase KMT5B (Homo sapiens) (UniProt Q4FZB7); assay: Inhibition of SUV420H1 (unknown origin) at 1 to 10 uM; conditions: dose 1-10 µM
Homo sapiens = organism: Homo sapiens; assay: Inhibition of PRC2 (unknown origin) at 1 to 10 uM; conditions: dose 1-10 µM
[26] = biological target: Histone-lysine N-methyltransferase SETD2 (Homo sapiens) (UniProt Q9BYW2); assay: Inhibition of SETD2 (unknown origin) at 1 to 10 uM; conditions: dose 1-10 µM
[27] = biological target: Protein arginine N-methyltransferase 9 (Homo sapiens) (UniProt Q6P2P2); assay: Inhibition of PRMT9 (unknown origin) at 1 to 10 uM; conditions: dose 1-10 µM
Spermatocyte [28] = assay: Induction of meiotic defect in wild type mouse spermatocyte assessed as effect on paring of chromosomal homolog by SYCP1/SYCP3 staining based immunofluorescence assay; format: functional, cell-based
[29] = biological target: Protein arginine N-methyltransferase 8 (Homo sapiens) (UniProt Q9NR22); assay: Inhibition of PRMT8 (unknown origin) at 1 to 10 uM; conditions: dose 1-10 µM
[30] = biological target: N-lysine methyltransferase KMT5A (Homo sapiens) (UniProt Q9NQR1); assay: Inhibition of SETD8 (unknown origin) at 1 to 10 uM; conditions: dose 1-10 µM
HEK-293T [31] = assay: Cytotoxicity against HEK293T cells at 3 uM measured after 4 days by IncuCyte zoom live-cell imaging analysis; format: toxicity, cell-based; conditions: human, 96 h, time 4 day
[32] = biological target: Histone-lysine N-methyltransferase NSD3 (Homo sapiens) (UniProt Q9BZ95); assay: Inhibition of NSD3 (unknown origin) at 1 to 10 uM; conditions: dose 1-10 µM
[33] = biological target: Histone-lysine N-methyltransferase EHMT2 (Homo sapiens) (UniProt Q96KQ7); assay: Inhibition of G9a (unknown origin) at 1 to 10 uM; conditions: dose 1-10 µM
[34] = biological target: Histone-lysine N-methyltransferase SMYD3 (Homo sapiens) (UniProt Q9H7B4); assay: Inhibition of SMYD3 (unknown origin) at 1 to 10 uM; conditions: dose 1-10 µM
[35] = biological target: Histone-lysine N-methyltransferase NSD2 (Homo sapiens) (UniProt O96028); assay: Inhibition of NSD2 (unknown origin) at 1 to 10 uM; conditions: dose 1-10 µM
[36] = biological target: Protein arginine N-methyltransferase 5 (Homo sapiens) (UniProt O14744); assay: Inhibition of PRMT5 (unknown origin) at 1 to 10 uM; conditions: dose 1-10 µM
[37] = biological target: Histone-lysine N-methyltransferase SETDB1 (Homo sapiens) (UniProt Q15047); assay: Inhibition of SETDB1 (unknown origin) at 1 to 10 uM; conditions: dose 1-10 µM
[38] = biological target: N-lysine methyltransferase SMYD2 (Homo sapiens) (UniProt Q9NRG4); assay: Inhibition of SMYD2 (unknown origin) at 1 to 10 uM; conditions: dose 1-10 µM
[39] = biological target: Histone-lysine N-methyltransferase, H3 lysine-79 specific (Homo sapiens) (UniProt Q8TEK3); assay: Inhibition of DOT1L (unknown origin) at 1 to 10 uM; conditions: dose 1-10 µM
Histone-lysine N-methyltransferase, H3 lysine-79 specific (Homo sapiens), sequence (Q8TEK3 whole entry, looked up): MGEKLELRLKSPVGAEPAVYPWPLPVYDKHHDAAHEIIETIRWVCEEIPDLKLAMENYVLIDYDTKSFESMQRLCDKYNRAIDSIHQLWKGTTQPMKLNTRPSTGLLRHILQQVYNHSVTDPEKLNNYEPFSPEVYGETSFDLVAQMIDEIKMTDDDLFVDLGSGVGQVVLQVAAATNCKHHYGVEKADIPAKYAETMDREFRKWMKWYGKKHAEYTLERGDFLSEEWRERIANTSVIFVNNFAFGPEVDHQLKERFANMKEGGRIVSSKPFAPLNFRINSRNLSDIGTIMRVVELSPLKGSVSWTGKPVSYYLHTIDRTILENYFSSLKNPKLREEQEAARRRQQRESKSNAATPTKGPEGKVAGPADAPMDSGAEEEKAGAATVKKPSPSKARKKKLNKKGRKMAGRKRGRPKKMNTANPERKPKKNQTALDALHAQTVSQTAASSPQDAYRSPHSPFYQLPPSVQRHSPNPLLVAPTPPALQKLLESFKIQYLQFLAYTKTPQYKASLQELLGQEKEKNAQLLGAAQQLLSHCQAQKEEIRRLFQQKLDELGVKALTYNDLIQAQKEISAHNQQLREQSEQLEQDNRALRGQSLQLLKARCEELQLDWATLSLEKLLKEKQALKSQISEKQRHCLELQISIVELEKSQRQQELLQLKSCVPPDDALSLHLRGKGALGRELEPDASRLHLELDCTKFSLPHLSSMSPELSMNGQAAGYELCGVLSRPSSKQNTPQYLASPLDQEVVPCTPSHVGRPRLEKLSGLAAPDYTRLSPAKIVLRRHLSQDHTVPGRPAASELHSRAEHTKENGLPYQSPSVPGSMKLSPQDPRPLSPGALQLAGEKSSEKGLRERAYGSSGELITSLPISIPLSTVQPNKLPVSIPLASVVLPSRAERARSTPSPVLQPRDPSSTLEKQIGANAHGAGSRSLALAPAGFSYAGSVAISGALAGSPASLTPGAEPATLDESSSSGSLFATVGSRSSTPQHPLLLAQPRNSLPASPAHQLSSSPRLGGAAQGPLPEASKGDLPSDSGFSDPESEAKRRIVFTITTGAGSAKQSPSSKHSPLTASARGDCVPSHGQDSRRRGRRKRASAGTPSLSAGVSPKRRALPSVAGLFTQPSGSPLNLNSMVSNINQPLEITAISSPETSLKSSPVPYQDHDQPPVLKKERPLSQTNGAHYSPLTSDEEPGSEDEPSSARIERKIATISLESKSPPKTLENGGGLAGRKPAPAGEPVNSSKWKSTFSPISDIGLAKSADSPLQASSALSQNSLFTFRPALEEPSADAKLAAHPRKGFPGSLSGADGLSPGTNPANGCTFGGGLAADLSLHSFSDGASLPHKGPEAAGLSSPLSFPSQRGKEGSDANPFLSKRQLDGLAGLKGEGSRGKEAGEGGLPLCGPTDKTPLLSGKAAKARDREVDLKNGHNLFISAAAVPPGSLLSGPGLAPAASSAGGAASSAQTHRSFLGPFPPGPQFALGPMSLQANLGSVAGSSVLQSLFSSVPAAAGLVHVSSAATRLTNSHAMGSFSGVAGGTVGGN

[40] = biological target: Histone-lysine N-methyltransferase SETD7 (Homo sapiens) (UniProt Q8WTS6); assay: Inhibition of SETD7 (unknown origin) at 1 to 10 uM; conditions: dose 1-10 µM
Histone-lysine N-methyltransferase SETD7 (Homo sapiens), sequence (Q8WTS6 whole entry): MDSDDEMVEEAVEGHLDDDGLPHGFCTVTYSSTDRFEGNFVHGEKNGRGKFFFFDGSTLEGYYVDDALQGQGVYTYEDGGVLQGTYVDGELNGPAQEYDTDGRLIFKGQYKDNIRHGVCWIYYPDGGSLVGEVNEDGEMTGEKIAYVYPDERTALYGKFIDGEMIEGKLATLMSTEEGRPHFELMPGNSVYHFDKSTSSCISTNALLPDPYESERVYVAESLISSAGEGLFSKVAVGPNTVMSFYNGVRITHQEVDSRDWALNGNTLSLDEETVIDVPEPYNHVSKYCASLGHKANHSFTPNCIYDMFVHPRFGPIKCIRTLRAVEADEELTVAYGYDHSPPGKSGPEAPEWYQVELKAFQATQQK

Protein arginine N-methyltransferase 3 (Homo sapiens), sequence (O60678 2-531 limits assumed): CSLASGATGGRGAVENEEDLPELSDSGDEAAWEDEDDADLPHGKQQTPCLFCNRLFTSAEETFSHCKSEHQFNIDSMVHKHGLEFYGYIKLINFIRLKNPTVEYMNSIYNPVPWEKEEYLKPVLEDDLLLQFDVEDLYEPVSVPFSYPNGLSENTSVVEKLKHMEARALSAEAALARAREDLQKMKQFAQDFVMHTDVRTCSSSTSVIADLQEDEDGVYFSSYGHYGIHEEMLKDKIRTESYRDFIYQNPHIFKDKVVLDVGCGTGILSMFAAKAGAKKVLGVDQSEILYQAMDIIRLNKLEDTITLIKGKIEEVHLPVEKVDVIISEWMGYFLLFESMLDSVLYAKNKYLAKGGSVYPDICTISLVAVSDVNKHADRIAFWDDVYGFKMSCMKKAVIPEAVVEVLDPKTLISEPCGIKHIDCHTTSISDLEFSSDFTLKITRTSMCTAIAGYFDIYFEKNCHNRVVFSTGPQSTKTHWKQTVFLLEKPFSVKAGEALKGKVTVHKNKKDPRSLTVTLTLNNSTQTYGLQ

COc1cc(OC)cc(-c2noc(N3CCN(C)C4(CCN(c5ccccc5)CC4)C3)n2)c1
inhibition [1]: inactive | inhibition [2]: inactive | inhibition [3]: inactive | Activity (HEK-293T [4]): Toxic | inhibition [5]: inactive | inhibition [6]: inactive | inhibition [7]: inactive | inhibition [8]: inactive | inhibition [9]: inactive | Activity (HCC1143): inactive | Activity (HEK-293T [10]): Non-Toxic | inhibition [11]: inactive | Activity (Spermatocyte [12]): inactive | Activity (SK-MM-2): inactive | Activity (MDA-MB-436): inactive | Activity (HCC1806): inactive | inhibition [13]: inactive | inhibition [14]: inactive | inhibition [15]: inactive | inhibition [16]: inactive | inhibition [17]: inactive | inhibition [18]: inactive | inhibition [19]: inactive | inhibition [20]: inactive | Activity (HEK-293T [21]): Toxic | Activity (RPMI-8226): inactive | Activity (CAL-85-1): inactive | inhibition [22]: inactive | inhibition [23]: inactive | inhibition [24]: inactive | inhibition [25]: inactive | inhibition (Homo sapiens): inactive | inhibition [26]: inactive | inhibition [27]: inactive | Activity (Spermatocyte [28]): inactive | inhibition [29]: inactive | inhibition [30]: inactive | Activity (HEK-293T [31]): Non-Toxic | inhibition [32]: inactive | inhibition [33]: inactive | inhibition [34]: inactive | inhibition [35]: inactive | inhibition [36]: inactive | inhibition [37]: inactive | inhibition [38]: inactive | inhibition [39]: inactive | inhibition [40]: inactive
